Reference: ChEMBL document CHEMBL4411279, “Synthesis of new chalcone-based homoserine lactones and their antiproliferative activity evaluation” (Eur J Med Chem, 2019)
Active and inactive are the calls of the source. The calls are words filed in the database; no cut-off is given here.

Legend:
MCF7 = experiment: Antiproliferative activity against human MCF7 cells after 72 hrs by MTT assay; type: functional, cell-based; conditions: MCF7, 72 h
Method in brief: (§1)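 Cells seeded 3,000/well, after 24 h medium replaced with compound at 64, 32, 16, 8, 4, 2, 1, 0.5 µM; 72 h exposure, MTT read-out at 570 nm; IC50 given as mean ± SD.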

MGC-803 = experiment: Antiproliferative activity against human MGC803 cells after 72 hrs by MTT assay; type: functional, cell-based; conditions: MGC-803, 72 h; method in brief: as §1
DU-145 [1] = experiment: Antiproliferative activity against human DU145 cells after 72 hrs by MTT assay; type: functional, cell-based; conditions: DU-145, 72 h; method in brief: as §1
PC-3 = experiment: Antiproliferative activity against human PC3 cells after 72 hrs by MTT assay; type: functional, cell-based; conditions: PC-3, 72 h; method in brief: as §1
DU-145 [2] = experiment: Inhibition of colony formation in human DU145 cells after 21 days by crystal violet staining-based assay; type: functional, cell-based
Method in brief: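 DU145 seeded 4000/well, grown 4 days, then medium with compound at various concentrations for 21 days; PBS washed, fixed in 4% paraformaldehyde, stained with 0.1% crystal violet; colonies (>10 cells) counted; inhibition = (1 − treated/control colonies) × 100%.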

DU-145 [3] = experiment: Growth inhibition of human DU145 cells at 5 uM after 24 to 48 hrs by MTT assay; type: functional, cell-based
Method in brief: (§2)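 DU145 growth inhibition measured by MTT; time course at 24, 48 and 72 h; combination arm used recombinant TRAIL at 100 ng/mL together with compound (2.5 or 5.0 µM); mean ± SD, experiment repeated three times, Student's t test.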

DU-145 [4] = experiment: Growth inhibition of human DU145 cells at 5 uM by MTT assay; type: functional, cell-based; conditions: TDE = time-dependent effect; method in brief: as §2
DU-145 [5] = experiment: Growth inhibition of human DU145 cells at 5 uM after 72 hrs in presence of TRAIL by MTT assay relative to control; type: functional; conditions: DU-145, 72 h, read-out: GI; method in brief: as §2
DU-145 [6] = experiment: Induction of apoptosis in human DU145 cells assessed as cell rounding at 10 uM after 24 hrs by Hoechst 33258 staining-based fluorescence microscopic analysis; type: functional
Method in brief: (§3)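 DU145 seeded 1×10^5/well, adhered overnight, treated 24 h with compound alone or combined with TRAIL; stained with Hoechst 33258 for 30 min in the dark; nuclear morphology examined by fluorescence microscopy.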

DU-145 [7] = experiment: Induction of apoptosis in human DU145 cells assessed as cell rounding at 10 uM after 24 hrs in presence of TRAIL by Hoechst 33258 staining-based fluorescence microscopic analysis; type: functional; method in brief: as §3
DU-145 [8] = experiment: Induction of apoptosis in human DU145 cells assessed as chromatin shrinkage at 10 uM after 24 hrs by Hoechst 33258 staining-based fluorescence microscopic analysis; type: functional, cell-based; method in brief: as §3
DU-145 [9] = experiment: Induction of apoptosis in human DU145 cells assessed as chromatin shrinkage at 10 uM after 24 hrs in presence of TRAIL by Hoechst 33258 staining-based fluorescence microscopic analysis; type: functional, cell-based; method in brief: as §3
DU-145 [10] = experiment: Induction of apoptosis in human DU145 cells assessed as formation of apoptotic bodies at 10 uM after 24 hrs by Hoechst 33258 staining-based fluorescence microscopic analysis; type: functional, cell-based; method in brief: as §3
DU-145 [11] = experiment: Induction of apoptosis in human DU145 cells assessed as formation of apoptotic bodies at 10 uM after 24 hrs in presence of TRAIL by Hoechst 33258 staining-based fluorescence microscopic analysis; type: functional, cell-based; method in brief: as §3
DU-145 [12] = experiment: Induction of apoptosis in human DU145 cells assessed as viable cells at 10 uM after 24 hrs by Annexin V-FITC/propidium iodide staining-based high content screening assay (reference value: 97.9%); type: functional; conditions: DU-145, 24 h, read-out: Activity
Method in brief: (§4)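 DU145 seeded 3×10^5/well, grown 24 h, treated 24 h with compound alone or plus TRAIL; harvested, stained with Annexin V-FITC/PI per kit protocol, quantified by high content screening; mean ± SD of three experiments.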

DU-145 [13] = experiment: Induction of apoptosis in human DU145 cells assessed as early apoptotic cells at 10 uM after 24 hrs by Annexin V-FITC/propidium iodide staining-based high content screening assay (reference value: 0.3%); type: functional; method in brief: as §4
DU-145 [14] = experiment: Induction of apoptosis in human DU145 cells assessed as late apoptotic cells at 10 uM after 24 hrs by Annexin V-FITC/propidium iodide staining-based high content screening assay (reference value: 0.2%); type: functional; method in brief: as §4
DU-145 [15] = experiment: Induction of apoptosis in human DU145 cells assessed as necrotic cells at 10 uM after 24 hrs by Annexin V-FITC/propidium iodide staining-based high content screening assay (reference value: 1.6%); type: functional; method in brief: as §4
DU-145 [16] = experiment: Induction of apoptosis in human DU145 cells assessed as viable cells at 10 uM after 24 hrs in presence of TRAIL by Annexin V-FITC/propidium iodide staining-based high content screening assay (reference value: 97.9%); type: functional; conditions: DU-145, 24 h, read-out: Activity; method in brief: as §4
DU-145 [17] = experiment: Induction of apoptosis in human DU145 cells assessed as early apoptotic cells at 10 uM after 24 hrs in presence of TRAIL by Annexin V-FITC/propidium iodide staining-based high content screening assay (reference value: 0.3%); type: functional; method in brief: as §4
DU-145 [18] = experiment: Induction of apoptosis in human DU145 cells assessed as late apoptotic cells at 10 uM after 24 hrs in presence of TRAIL by Annexin V-FITC/propidium iodide staining-based high content screening assay (reference value: 0.2%); type: functional; method in brief: as §4
DU-145 [19] = experiment: Induction of apoptosis in human DU145 cells assessed as necrotic cells at 10 uM after 24 hrs in presence of TRAIL by Annexin V-FITC/propidium iodide staining-based high content screening assay (reference value: 1.6%); type: functional; method in brief: as §4
DU-145 [20] = experiment: Induction of apoptosis in human DU145 cells assessed as increase in caspase-3/7 activity at 10 to 50 uM after 24 hrs by Caspase-Glo 3/7 assay; type: functional, cell-based
Method in brief: (§5)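 DU145 treated 24 h with compound alone or with TRAIL (100 ng/mL); caspase-3/7 activity measured by Caspase-Glo 3/7 luminescent protocol relative to untreated control; three independent experiments, mean ± SD, Student's t test.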

DU-145 [21] = experiment: Induction of apoptosis in human DU145 cells assessed as increase in caspase-3/7 activity at 10 uM after 24 hrs in presence of TRAIL by Caspase-Glo 3/7 assay relative to control; type: functional; method in brief: as §5

IC50 (MCF7) [µM] | IC50 (MGC-803) [µM] | IC50 (DU-145 [1]) [µM] | IC50 (PC-3) [µM] | SMILES | further results
50.5 | 51.1 | > 64 | > 64 | O=C1OCC[C@@H]1NC(=S)SCCOc1ccc(Cl)cc1 | –
> 64 | > 64 | 19.8 | 21.9 | O=C(COc1ccc(C(=O)/C=C/c2ccc(F)c(F)c2)cc1)N[C@H]1CCOC1=O | –
> 64 | 43.4 | > 64 | > 64 | Cc1ccc(C(C)C)c(OCCSC(=S)N[C@H]2CCOC2=O)c1 | –
> 64 | > 64 | 28.2 | 24.1 | CCOc1ccccc1OCCSC(=S)N[C@H]1CCOC1=O | –
> 64 | 39.4 | 10.1 | 7.24 | COc1ccccc1/C=C/C(=O)c1ccc(OCC(=O)N[C@H]2CCOC2=O)cc1 | –
> 64 | > 64 | > 64 | > 64 | O=C(CNc1ccc(Cl)cc1)N[C@H]1CCOC1=O | –
> 64 | > 64 | > 64 | > 64 | O=C(CNc1ccccc1)N[C@H]1CCOC1=O | –
> 64 | > 64 | > 64 | > 64 | CC(C)c1ccc(NCC(=O)N[C@H]2CCOC2=O)cc1 | –
> 64 | > 64 | > 64 | > 64 | O=C(CNc1ccccc1F)N[C@H]1CCOC1=O | –
20.9 | 29.1 | 3.7 | 4.99 | O=C(COc1ccc(C(=O)/C=C/c2cccc(Cl)c2)cc1)N[C@H]1CCOC1=O | –
> 64 | > 64 | > 64 | > 64 | O=C1OCC[C@@H]1NC(=S)SCCOc1cccc2ccccc12 | –
23.4 | 16.8 | 13.1 | 4.66 | CC(C)c1ccc(/C=C/C(=O)c2ccc(OCC(=O)N[C@H]3CCOC3=O)cc2)cc1 | –
39.5 | 32.3 | > 64 | > 64 | O=C1OCC[C@@H]1NC(=S)SCCOc1ccccc1Cc1ccccc1 | –
> 64 | > 64 | 32.6 | 46.9 | CC(=O)c1ccc(OCCSC(=S)N[C@H]2CCOC2=O)cc1 | –
> 64 | 53.8 | 63.8 | > 64 | O=C1OCC[C@@H]1NC(=S)SCCOc1ccccc1 | –
> 64 | > 64 | > 64 | > 64 | O=C(CNc1cccc(Cl)c1)N[C@H]1CCOC1=O | –
> 64 | > 64 | > 64 | > 64 | O=C(CNc1ccccc1Cl)N[C@H]1CCOC1=O | –
> 64 | > 64 | 41.8 | 56.2 | O=C(COc1ccc(C(=O)/C=C/c2cccc([N+](=O)[O-])c2)cc1)N[C@H]1CCOC1=O | –

IC50 (MCF7) [µM] | IC50 (MGC-803) [µM] | IC50 (DU-145 [1]) [µM] | IC50 (PC-3) [µM] | SMILES | further results
28.3 | 11.9 | 9.8 | 7.89 | O=C(COc1ccc(C(=O)/C=C/c2cccc(Br)c2)cc1)N[C@H]1CCOC1=O | –
16.4 | 17.2 | 6.57 | 10.6 | CC(C)(C)c1ccc(/C=C/C(=O)c2ccc(OCC(=O)N[C@H]3CCOC3=O)cc2)cc1 | –
> 64 | 47 | 33.4 | 24 | O=C1OCC[C@@H]1NC(=S)SCCOc1ccccc1[N+](=O)[O-] | –
> 64 | > 64 | 17.2 | 23.2 | O=C(COc1ccc(C(=O)/C=C/c2cccc(F)c2)cc1)N[C@H]1CCOC1=O | –
> 64 | > 64 | 48.3 | 56.8 | O=C(COc1ccc(C(=O)/C=C/c2ccccc2)cc1)N[C@H]1CCOC1=O | –
26.2 | 29.5 | 19.3 | 22.5 | CCCCCCCCCC(=O)CC(=O)N[C@H]1CCOC1=O | inhibition (DU-145 [2]): Dose-dependent effect; Activity (DU-145 [3]): Active; growth inhibition (GI) (DU-145 [4]): Tde; inhibition of growth at 5 µM (DU-145 [5]): 20%; Activity (DU-145 [6]): Active; Activity (DU-145 [7]): Active; Activity (DU-145 [8]): Active; Activity (DU-145 [9]): Active; Activity (DU-145 [10]): Active; Activity (DU-145 [11]): Active; viability at 10 µM (DU-145 [12]): 89.2%; Activity (DU-145 [13]): 9.2%; Activity (DU-145 [14]): 1.1%; Activity (DU-145 [15]): 0.5%; viability at 10 µM (DU-145 [16]): 77.9%; Activity (DU-145 [17]): 12.2%; Activity (DU-145 [18]): 9.7%; Activity (DU-145 [19]): 0.2%; Activity (DU-145 [20]): Active; fold change (FC) (DU-145 [21]): 2
> 64 | > 64 | 18.8 | 15.6 | O=C(COc1ccc(C(=O)/C=C/c2ccc(F)cc2)cc1)N[C@H]1CCOC1=O | –
> 64 | > 64 | > 64 | > 64 | Cc1cc(Cl)ccc1NCC(=O)N[C@H]1CCOC1=O | –
34.4 | 26.5 | 8.61 | 8.04 | O=C(COc1ccc(C(=O)/C=C/c2ccc(Cl)cc2Cl)cc1)N[C@H]1CCOC1=O | –
> 64 | > 64 | > 64 | > 64 | O=C(CNc1ccc(F)cc1)N[C@H]1CCOC1=O | –
> 64 | 51 | 51.7 | > 64 | O=C(COc1ccc(C(=O)/C=C/c2ccc(Br)cc2)cc1)N[C@H]1CCOC1=O | –
> 64 | > 64 | > 64 | > 64 | CCCCCCCCCCSC(=S)N[C@H]1CCOC1=O | –
> 64 | > 100 | 31 | 32.5 | O=C1OCC[C@@H]1NC(=S)SCCOc1ccc([N+](=O)[O-])cc1 | –
> 64 | > 64 | > 64 | > 64 | O=C(CNc1ccc(Br)cc1)N[C@H]1CCOC1=O | –
> 64 | 27.9 | > 64 | > 64 | C=CCc1ccc(OCCSC(=S)N[C@H]2CCOC2=O)c(OC)c1 | –
15.2 | 12.2 | 3.54 | 3.26 | O=C(COc1ccc(C(=O)/C=C/c2ccccc2Br)cc1)N[C@H]1CCOC1=O | –
> 64 | > 64 | > 64 | > 64 | O=C(CNc1ccc(Cl)cc1Cl)N[C@H]1CCOC1=O | –
